Non-standard residues stand in square brackets, D forms with d. Residues, ends and D or L forms follow the SMILES beside them. *: point of attachment. NMeNle = CCCC[C@H](NC)C(=O)O; X1 = CCCCCNC(=O)CC(=O)*; Boc = CC(C)(C)OC(=O)*
Legend:
[1] = biological target: Gastrin/cholecystokinin type B receptor (Rattus norvegicus) (UniProt P30553); assay: Ability to displace 1 nM [3H]pCCK-8 from rat Cholecystokinin type B receptor stably expressing in CHO cells
[2] = biological target: Cholecystokinin receptor type A (Cavia porcellus); assay: Ability to displace 1 nM [3H]pCCK-8 from Cholecystokinin type A receptor in guinea pig pancreatic membranes
[3] = test system: CHO; assay: Agonistic activity on arachidonic acid liberation by intact transfected CHO cells; format: functional, cell-based; settings: Cricetulus griseus
Outline: (§1)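 Functional agonism on intact CHO cells transfected with CCK2 receptors. Two read-outs were measured, inositol phosphate production and arachidonic acid liberation, each expressed as EC50.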

[4] = test system: CHO; assay: Compound was evaluated for binding of [3H]BBL454 to two sites in CHO cells with low affinity; format: functional, Cricetulus griseus
[5] = test system: CHO; assay: Agonistic activity on inositol phosphate production by intact transfected CHO cells; format: functional, cell-based; settings: Cricetulus griseus
Outline: as §1

[6] = test system: CHO; assay: Compound was evaluated for binding of [3H]BBL454 to two sites in CHO cells with high affinity; format: functional, Cricetulus griseus
[7] = test system: CHO; assay: Compound was evaluated for maximum binding of [3H]BBL454 to two sites in CHO cells with high affinity; format: functional, Cricetulus griseus

Sequence of Gastrin/cholecystokinin type B receptor (Rattus norvegicus) (P30553 whole entry, looked up): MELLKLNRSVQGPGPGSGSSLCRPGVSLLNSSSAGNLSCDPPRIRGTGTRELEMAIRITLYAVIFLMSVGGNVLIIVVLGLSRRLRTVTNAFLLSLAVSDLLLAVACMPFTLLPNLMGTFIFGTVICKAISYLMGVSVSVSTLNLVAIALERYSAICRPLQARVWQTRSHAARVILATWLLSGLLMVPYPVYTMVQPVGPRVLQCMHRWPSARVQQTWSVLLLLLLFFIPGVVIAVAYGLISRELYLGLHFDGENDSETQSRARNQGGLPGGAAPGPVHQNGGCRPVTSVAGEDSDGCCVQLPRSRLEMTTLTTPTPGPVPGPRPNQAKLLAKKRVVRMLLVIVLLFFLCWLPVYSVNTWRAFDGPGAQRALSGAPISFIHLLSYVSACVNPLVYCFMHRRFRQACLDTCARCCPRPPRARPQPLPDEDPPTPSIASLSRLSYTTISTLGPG

| Ki [1] [nM] | Ki [2] [nM] | SMILES | EC50 [3] [nM] | KD2 [4] [nM] | EC50 [5] [nM] | KD1 [6] [nM] | Bmax1 [7] [fmol/mg] |
| --- | --- | --- | --- | --- | --- | --- | --- |
| 2.6 | > 5000 | CCCC[C@@H](C(=O)N[C@@H](CC(=O)O)C(=O)N[C@@H](Cc1ccccc1)C(N)=O)N(C)C(=O)[C@H](Cc1c[nH]c2ccccc12)NC(=O)OC(C)(C)C (Boc-W[NMeNle]DF-NH2) | – | – | – | – | – |
| 2.66 | 3640 | CCCCCNC(=O)CC(=O)N[C@@H](Cc1c[nH]c2ccccc12)C(=O)N(C)[C@@H](CCCC)C(=O)N[C@@H](CC(=O)O)C(=O)N[C@@H](Cc1ccccc1)C(N)=O (X1-W[NMeNle]DF-NH2) | 6.9 | 194 | 2 | 0.71 | 120 |

Source: ChEMBL document CHEMBL1146828, “Synthesis and biological characterisation of [3H]BBL454, a new CCK2 selective radiolabelled agonist displaying original pharmacological properties” (Bioorg Med Chem Lett, 2004)
